GSH bead fluor: compound fluoresces at 488/530 nm on GSH beads. GSH beads flow cytometry, compound fluorescence 488/530 nm; stronger effect = higher value. fluorescence (KMESF) at 10 µM. hit rate 0.25% among 190,000; in the data active means fluorescence above about 89;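 further: glutathione beads carrying GST-tagged Bcl family fusion proteins plus one bare bead set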
ABCG2 block: human ABCG2 inhibition, ABCB1 as counter-screen; Q9UNQ0; IgMXP3 cells, JC-1 efflux, flow cytometry; inhibition, % at 6.6 µM; hit rate 0.1% among 190,000;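 active means inhibition above 80%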
Target sequence (Q9UNQ0 whole entry, looked up): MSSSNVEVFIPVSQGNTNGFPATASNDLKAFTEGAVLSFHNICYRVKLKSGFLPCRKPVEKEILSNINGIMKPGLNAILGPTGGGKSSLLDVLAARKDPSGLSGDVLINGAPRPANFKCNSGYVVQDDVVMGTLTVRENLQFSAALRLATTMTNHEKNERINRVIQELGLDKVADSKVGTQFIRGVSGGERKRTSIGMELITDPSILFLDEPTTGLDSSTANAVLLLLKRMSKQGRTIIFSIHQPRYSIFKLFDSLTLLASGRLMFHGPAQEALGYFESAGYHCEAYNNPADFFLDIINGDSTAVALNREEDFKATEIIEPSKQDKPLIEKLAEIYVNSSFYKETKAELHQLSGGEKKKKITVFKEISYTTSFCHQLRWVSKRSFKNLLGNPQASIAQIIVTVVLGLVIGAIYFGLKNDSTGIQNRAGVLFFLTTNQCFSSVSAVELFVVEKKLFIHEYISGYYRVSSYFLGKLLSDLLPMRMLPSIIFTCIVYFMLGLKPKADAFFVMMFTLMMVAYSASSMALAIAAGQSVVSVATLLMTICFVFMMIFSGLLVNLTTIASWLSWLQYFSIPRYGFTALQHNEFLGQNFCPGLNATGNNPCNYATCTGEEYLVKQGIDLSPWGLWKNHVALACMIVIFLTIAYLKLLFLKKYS
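material = IgMXP3 (ABCG2) plus far-red-tagged CCRF-Adr (ABCB1) cells | amount = 3 million cells/mL, equal mix of both lines | also added = JC-1 transporter substrate | dosing = one concentration, 6.6 µM final | schedule = 10 min at 25 °C | measured by = flow cytometric JC-1 green MFI at 530 nm | read-out basis = percent efflux inhibition, scaled nicardipine 100% to DMSO 0%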
ABCB1 inh: inhibitors of human ABCB1 transporter, ABCG2 counter-screen. P08183. CCRF-Adr cells, JC-1 efflux, flow cytometry. inhibition, % at 6.6 µM. hit rate 0.067% among 190,000. AID 1326; in the data active means inhibition above about 40%;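 further: higher value means more JC-1 retained so stronger ABCB1 efflux block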
Avidin bead fluor: avidin bead compound fluorescence profile. hit rate 0.38% among 220,000. AID 1775. Avidin beads, compound fluorescence 488/530 nm, flow cytometry; stronger effect = higher value. fluorescence (KMESF) at 10 µM; in the data active means fluorescence above about 47
Lmaj promast: reduces viability of Leishmania major promastigotes; resazurin fluorescence viability; inhibition, % at 10 µM; hit rate 9% among 200,000; AID 1063;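 further: promastigotes grown with compound for 44 hours at 28 °C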
PKD1 inh: PKD1 (human) kinase inhibition | inhibition, % (concentration not given with the values) | hit rate 0.056% among 200,000 | PKD1 kinase fluorescence polarization assay | AID 797
A number is an active result; - = inactive; . = no result given. Many of the other results were omitted from the sample, so hits are more common in it than they were. Unless noted, no stated cut-off is given here; in the data, active means inhibition above about 50%; inactive means the rest.

SMILES | GSH bead fluor | ABCG2 block | ABCB1 inh | Avidin bead fluor | Lmaj promast | PKD1 inh
Clc1ccc(-c2nc(-c3cc4cc(Cl)ccc4o3)cs2)cc1 | . | . | . | - | . | .
CCN(CC)CCNC(=O)c1ccc(NC(=O)c2cn(-c3ccccc3)nc2-c2cccs2)cc1 | - | - | - | - | 100.4 | -
c1ccc(-c2ccccc2OCCOCCN2CCCCC2)cc1 | - | - | - | - | 72 | -
CCC(C)NC(=O)CSc1nc2ccccc2c(=O)n1Cc1ccc(OC)cc1 (centres undefined) | - | - | - | - | 55 | -
Cc1ccccc1N(CC(=O)N/N=C/c1ccccc1Cl)C(=O)c1ccccc1 | - | - | - | - | - | -
CCCN1C2CCCC1CC(NC(=S)Nc1cc(C)cc(C)c1)C2 (centres undefined) | - | - | - | - | 53.6 | -
O=C(CC1NCCc2ccccc21)Nc1ccc(Oc2ccccc2)cc1 (centres undefined) | - | - | - | - | 99 | -
Nc1c(C(=O)NCc2ccco2)c2nc3ccccc3nc2n1CCc1ccc(F)cc1 | - | - | - | - | 99 | -
COc1ccccc1-[n+]1c(C)cc(/C=C2\Sc3ccccc3N2C)cc1C | . | . | . | - | . | .
COc1cccc(NC(=S)N2CCN(c3ccccn3)CC2)c1 | - | - | - | - | - | -
O=C(Nc1cccc([N+](=O)[O-])c1)c1ccc2ccccc2c1O | . | . | . | - | . | .
COC(=O)[C@@]1(Cc2ccc(OC)cc2)[C@H]2c3cc(C(=O)N4CCCC4)n(CCO)c3C[C@H]2CN1C(=O)c1ccccc1 | - | - | - | - | - | -
COc1ccc(CN2CC(C(=O)NCCC(C)C)CC2=O)cc1 (centres undefined) | - | - | - | - | 100 | -
O=C(N/C=N/O)C1=NOC(CNc2ncc(C(F)(F)F)cc2Cl)C1 (centres undefined) | - | - | - | - | 99 | -
COc1cc(CNc2ccc(O)cc2)cc(Br)c1OCc1ccccc1F | - | - | - | - | - | -
CCC(/C=C1\Sc2ccc(OC)cc2N1CC)=C\c1sc2ccc(OC)cc2[n+]1CCCS(=O)(=O)[O-] | - | - | - | - | 99.7 | -
COc1ccc2nc(C)cc(SCC(=O)N/N=C/c3ccc(O)c(O)c3)c2c1 | - | - | - | - | - | -
Cc1[nH][nH]c(=O)c1C(c1ccc(-c2ccc(Cl)c(C(=O)O)c2)o1)c1c(C)[nH][nH]c1=O | - | - | - | - | - | -
CCc1ccc(CN2CCCC(CNS(=O)(=O)c3ccc(OC)cc3)C2)cc1 (centres undefined) | - | - | - | - | 84.0 | -
C=CCc1ccccc1OCCNCc1ccccc1 | - | - | - | - | 70.9 | -
N#CC1=C(N)C(C#N)(C#N)C(c2cccnc2)C2CC(c3ccccc3)CC=C12 (centres undefined) | - | - | - | - | 55.3 | -
C/C=C/c1ccc(OCC(=O)OCc2csc(Nc3ccc(C)cc3)n2)c(OC)c1 | - | - | - | - | - | -
COc1ccccc1/C=C1\CCCC2=C1Nc1nnnn1C2c1ccccc1OC (centres undefined) | - | - | - | - | 78.8 | -
CCOC(=O)c1cc2c(=O)n3ccccc3nc2n(CCOC)c1=NC(=O)c1c(-c2c(F)cccc2Cl)noc1C | - | - | - | - | 67.1 | -
COC(=O)c1[nH]c2ccccc2c1NC(=O)CN1CCCCCC1 | - | - | - | - | - | -
SMILES | GSH bead fluor | ABCG2 block | ABCB1 inh | Avidin bead fluor | Lmaj promast | PKD1 inh
Cc1cccc(-n2nc([N+](=O)[O-])c(=NC3CCN(Cc4ccccc4)CC3)n2O)c1 | - | - | - | - | - | -
O=C(CSc1nnc(-c2ccccn2)n1Cc1ccccc1)NC1CCCC1 | - | - | - | - | - | -
COc1ccc(-n2c(C)cc(C(=O)CCl)c2C)cc1 | - | - | - | - | 100.6 | -
CCCC(C)c1nnc(NC(=O)c2cc(C(=O)OC)cc([N+](=O)[O-])c2)s1 (centres undefined) | - | - | - | - | 97 | -
CC(=O)OC1COC(N2CCc3cc(Br)c([N+](=O)[O-])cc32)C(OC(C)=O)C1OC(C)=O (centres undefined) | - | - | - | - | - | -
CCOc1ccc(N=C(NN)c2ccc3ccccc3n2)cc1 | - | - | - | - | - | -
FC(F)Oc1ccc(NC(=S)NNc2ccnc3cc(Cl)ccc23)cc1 | - | - | - | - | - | -
Cn1nc(-c2ccccc2)c(C(O)c2ccc(Cl)cc2)c1Cl (centres undefined) | - | - | - | 56 | - | -
O=C(NCC(=O)N(c1cccnc1)C(C(=O)NC1CCCC1)c1cccs1)c1ccco1 (centres undefined) | - | - | - | - | - | -
CNC(=O)C(=O)N/N=C/c1ccc(Br)cc1 | - | - | - | - | - | -
CC1CN(CCC(=O)Nc2ccc3c(c2)OCO3)CC(C)O1 (centres undefined) | - | - | - | - | - | -
Cc1ncc(CO)c(/C=N/NC(=S)Nc2ccc(Cl)c(Cl)c2)c1O | - | - | - | - | 73 | -
COc1ccc(N2C(=O)CC(Sc3nc4c(cc3C#N)CCC4)C2=O)cc1 (centres undefined) | - | - | - | - | - | -
Cc1ccc2c(c1)nnn2C1CCN(CC(=O)Nc2ccccc2N2CCOCC2)CC1 | - | - | - | - | 59 | -
CCOC(=O)c1cc2c(=O)n3ccccc3nc2n(C(C)C)c1=NC(=O)c1ccncc1 | - | - | - | - | 52.4 | -
CN(Cc1ccccc1)C(=O)c1oc(=O)c2ccccc2c1-c1ccccc1 | - | - | - | - | 55.2 | -
Cc1cc2cc(C(c3nnnn3Cc3ccccc3)N3CCc4ccccc43)c(=O)[nH]c2cc1C (centres undefined) | - | - | - | - | 99 | -
CCN(Cc1ccccc1)S(=O)(=O)c1ccc(OC)c2ncccc12 | . | . | . | - | . | .
CCOC(=O)CN(C(=O)CSc1nnc2c(n1)[nH]c1ccc(OC)cc12)c1ccc(F)cc1 | - | - | - | - | 90 | -
O=C(N/N=C/c1ccc(N2CCOCC2)cc1)c1ccccc1OCCOc1ccccc1 | - | - | - | - | 60.9 | -
Fc1ccccc1SCc1nnc(-c2ccccc2Br)o1 | - | - | - | - | - | -
CSCCC(NC(=O)C12CC3CC(CC(C3)C1)C2)C(=O)OCC(=O)c1ccc(C)cc1 (centres undefined) | - | - | - | - | - | -
N#CC1=C(SCC(=O)c2ccc(Br)cc2)NC2=C(C(=O)CCC2)C1c1ccco1 (centres undefined) | - | - | - | - | - | -
COc1ccccc1OCCNC1CCCC1 | - | - | - | - | - | -
Cc1cc(C)c(NC(=S)N(Cc2cccnc2)Cc2ccco2)c(C)c1 | - | - | - | - | 88 | -
COc1ccc(C2c3[nH]c4ccccc4c3CCN2C(=O)c2cc3ncccn3n2)c(F)c1 (centres undefined) | - | - | - | - | - | -
CC(=O)Nc1ccc(OS(=O)(=O)c2c(C)cc(C)cc2C)cc1 | - | - | - | - | 80 | -
COc1cc(CNCc2ccco2)ccc1OCc1ccccc1 | - | - | - | - | 100 | -
CCCn1c(=N)n(CC(=O)C(C)(C)C)c2ccccc21 | - | - | - | - | 81 | -
